In ChEMBL document CHEMBL1773034 (J Nat Prod, 2011):
pIC50: −log10 of the molar value. The source made the active and inactive calls. No cut-off for these calls is given here.

How the values were obtained:
THP-1 [1] = test: Antiinflammatory activity against human THP1 cells assessed as inhibition of LPS-induced NFKB p65 subunit translocation to nucleus at 10 uM pretreated for 1 hr before LPS challenge relative to control; type: functional
Method in brief: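 PMA-differentiated THP-1 macrophages pretreated 1 h (0.1% DMSO vehicle), then 1 μg/mL E. coli 0111:B4 LPS; harvested 1 h after LPS by trypsinization/scraping. Cytoplasmic and nuclear fractions separated; p65 quantified in each by transcription-factor ELISA-type kit, cytoplasm/nuclear ratio calculated. Means ± SE, three independent experiments, three measurements each.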

THP-1 [2] = test: Antiinflammatory activity against human THP1 cells of assessed as inhibition of LPS-induced TNFalpha gene expression at 10 uM pretreated for 1 hr before LPS challenge measured after 2 to 10 hrs by RT-qPCR; type: functional, cell-based
Method in brief: (§1)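 THP-1 monocytes, PMA-differentiated to macrophages, pretreated 1 h with compound in DMSO (0.1% final), then stimulated with 1 μg/mL LPS. Cells lysed in wells at 2, 4, 6 and 10 h post-LPS; TaqMan two-step RT-qPCR, ROX-normalized, ΔΔCT with unstimulated control set to 1. Means ± SE, three independent experiments.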

THP-1 [3] = test: Antiinflammatory activity against human THP1 cells assessed as inhibition of LPS-induced ZFP36 gene expression at 10 uM pretreated for 1 hr before LPS challenge measured after 2 hrs by RT-qPCR relative to control; type: functional; method in brief: as §1
[4] = Cytotoxicity against human THP1 cells after 24 hrs by erythrosin B staining; type: cell-based; details: THP-1 cells, read-out: LD50
Method in brief: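 THP-1 monocytes given five increasing concentrations (1-50 μM for the flavone; 1-100 μM for indomethacin) from DMSO stocks, final DMSO 0.1%, in RPMI 1640 with 10% FBS. Incubated 24 h at 37 C, 5% CO2. Cells were mixed 1:1 with 0.1% erythrosin B in PBS and counted by hemocytometer, with unstained cells taken as viable. LD50 was calculated from dose-response curves.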

THP-1 [5] = test: Antiinflammatory activity against human THP1 cells of assessed as inhibition of LPS-induced TNFalpha gene expression at 10 uM pretreated for 1 hr before LPS challenge measured after 2 hrs by RT-qPCR relative to control; type: functional; method in brief: as §1
THP-1 [6] = test: Antiinflammatory activity against human THP1 cells of assessed as inhibition of LPS-induced COX-2 gene expression at 10 uM pretreated for 1 hr before LPS challenge measured after 4 hrs by RT-qPCR; type: functional, cell-based; method in brief: as §1
[7] = Selectivity ratio of IC50 for human recombinant COX2 to IC50 for ram seminal vesicle COX1; type: tissue-based
Method in brief: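 Enzymes were human recombinant COX-2 (0.5 unit/reaction) and ram seminal vesicle COX-1 (1 unit/reaction), in 0.1 M Tris/HCl pH 8.0 with 5 μM hematin, 18 mM L-epinephrine, 50 μM EDTA. Compound in DMSO was preincubated 5 min at room temperature, then arachidonic acid was added for 20 min at 37 °C. PGE2 was read by competitive EIA at 405 nm. IC50 came from regression on ≥3 concentrations, with four independent experiments. Selectivity was taken as the COX-2/COX-1 IC50 ratio.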

[8] = biological target: T1, Prostaglandin G/H synthase 2 (Homo sapiens, UniProt P35354); test: Inhibition of human recombinant COX-2 assessed as PGE2 production from arachidonic acid after 20 mins enzyme immunoassay
T1 sequence (P35354 whole entry): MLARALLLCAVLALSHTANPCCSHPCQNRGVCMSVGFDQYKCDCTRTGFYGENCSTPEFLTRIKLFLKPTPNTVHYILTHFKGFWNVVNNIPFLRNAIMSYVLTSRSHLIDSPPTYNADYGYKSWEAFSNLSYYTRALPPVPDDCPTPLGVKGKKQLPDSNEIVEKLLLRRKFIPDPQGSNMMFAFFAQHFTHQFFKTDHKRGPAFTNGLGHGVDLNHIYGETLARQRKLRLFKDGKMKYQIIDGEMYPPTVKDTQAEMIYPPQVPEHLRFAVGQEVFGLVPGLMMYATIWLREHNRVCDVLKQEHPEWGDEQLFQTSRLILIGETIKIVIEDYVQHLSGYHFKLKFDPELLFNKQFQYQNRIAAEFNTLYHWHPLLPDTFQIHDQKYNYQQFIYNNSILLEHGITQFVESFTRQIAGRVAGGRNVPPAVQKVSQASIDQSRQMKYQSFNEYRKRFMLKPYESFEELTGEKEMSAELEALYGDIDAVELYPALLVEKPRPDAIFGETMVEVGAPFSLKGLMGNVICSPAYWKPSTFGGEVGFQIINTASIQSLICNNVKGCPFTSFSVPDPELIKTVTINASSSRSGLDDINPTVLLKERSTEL

THP-1 [9] = test: Antiinflammatory activity against human THP1 cells of assessed as inhibition of LPS-induced TNFalpha protein synthesis at 10 uM pretreated for 1 hr before LPS challenge measured after 2 to 10 hrs relative to control; type: functional
THP-1 [10] = test: Antiinflammatory activity against human THP1 cells of assessed as inhibition of LPS-induced TNFalpha protein synthesis at 10 uM pretreated for 1 hr before LPS challenge measured after 2 to 10 hrs; type: functional, cell-based
THP-1 [11] = test: Antiinflammatory activity against human THP1 cells assessed as increase in LPS-induced ZFP36 gene expression at 10 uM pretreated for 1 hr before LPS challenge measured after 4 hrs by RT-qPCR relative to control
RAW264.7 [12] = test: Antiinflammatory activity against mouse RAW264.7 cells assessed as nitric oxide production; type: functional, cell-based
RAW264.7 [13] = test: Antiinflammatory activity against mouse RAW264.7 cells assessed as iNOS gene expression; type: functional, cell-based
[14] = biological target: T2, Prostaglandin G/H synthase 1 (Ovis aries, UniProt P05979); test: Inhibition of ram seminal vesicle COX-1 assessed as PGE2 production from arachidonic acid after 20 mins enzyme immunoassay; type: tissue-based
T2 sequence (P05979 whole entry): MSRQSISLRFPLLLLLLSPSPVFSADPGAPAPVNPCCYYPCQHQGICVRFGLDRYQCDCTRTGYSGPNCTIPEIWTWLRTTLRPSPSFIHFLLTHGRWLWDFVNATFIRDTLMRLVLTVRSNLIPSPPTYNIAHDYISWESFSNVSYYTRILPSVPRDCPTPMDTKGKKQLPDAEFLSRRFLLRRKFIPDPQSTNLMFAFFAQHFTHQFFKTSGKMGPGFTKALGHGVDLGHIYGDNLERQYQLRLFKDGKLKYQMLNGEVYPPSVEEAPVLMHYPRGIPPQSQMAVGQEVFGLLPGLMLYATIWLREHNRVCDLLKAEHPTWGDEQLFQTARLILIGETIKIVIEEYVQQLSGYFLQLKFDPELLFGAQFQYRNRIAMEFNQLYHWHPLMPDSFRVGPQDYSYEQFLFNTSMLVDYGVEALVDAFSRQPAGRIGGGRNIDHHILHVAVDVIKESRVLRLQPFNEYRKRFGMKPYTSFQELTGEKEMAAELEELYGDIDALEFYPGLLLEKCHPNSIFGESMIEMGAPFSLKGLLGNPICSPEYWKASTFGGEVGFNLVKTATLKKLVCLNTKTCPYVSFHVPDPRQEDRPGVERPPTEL

| SMILES | Activity (THP-1 [1]) | Activity (THP-1 [2]) | Activity (THP-1 [3]) | CC50 at 24 h [4] | Ratio (THP-1 [5]) | fold change (FC) (THP-1 [1]) | Activity (THP-1 [6]) | fold change (FC) (THP-1 [3]) | Ratio IC50 [7] | pIC50 [8] | Ratio (THP-1 [9]) | Activity (THP-1 [10]) | Ratio (THP-1 [11]) | Activity (RAW264.7 [12]) | Activity (RAW264.7 [13]) | pIC50 [14] |
| --- | --- | --- | --- | --- | --- | --- | --- | --- | --- | --- | --- | --- | --- | --- | --- | --- |
| COc1ccc2c(c1)c(CC(=O)O)c(C)n2C(=O)c1ccc(Cl)cc1 [INDOMETHACIN] | Active | Active | Active | > 100000 nM |  |  |  |  |  |  |  |  |  |  |  |  |
| CC(C)=CCc1c(-c2ccc(O)cc2O)oc2cc3c(c(O)c2c1=O)C=CC(C)(C)O3 [CUDRAFLAVONE B] |  | Active |  | 47600 nM | 5.8 | 3.2 | Active | 5.8 | 1.7 | 5.60 | 20 | Active | 2 | Dose-dependent effect | Dose-dependent effect | 5.82 |
